We go through one sequence from publication PMC3253265 (Immunity, 2011).

Assay [1] concerns 42F3 T cells. The assay is classed as cell-based. Conditions: CD8+ and CD8− 42F3 T cell lines, peptide-loaded APCs, up to 100μM peptide.
The test system of assay [2] is 42F3 TCR. Briefly: Fluorescent 42F3-tetramer staining of peptide-loaded APCs. The format is cell-based. Summed up: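 Tetramers were made by complexing C-terminally biotinylated recombinant 42F3 TCR with PE-labelled streptavidin. They were used to stain peptide-loaded APCs, with fluorescence read by flow cytometry. Staining was compared against SPR-derived 3D affinities of the pMHC ligands.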

The test system of assay [3] is 42F3 T cells. Kind of assay: p3A1 antagonist assay. The assay is classed as cell-based. Conditions: 42F3 T cells stimulated with 100nM p4B3, range of p3A1 concentrations, same APC. Summed up:
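Antagonism assay: 42F3 hybridoma cells were stimulated with an agonist peptide at 100nM. The test peptide was added over a range of concentrations, and IL-2 production was read by ELISA. Anti-CD3 (2C11) and/or native peptide served as IL-2 sensitivity controls. No peptide and an irrelevant H2-Ld MCMV epitope controlled for peptide-independent IL-2.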

In assay [4] the test system is 42F3 T cells. Briefly: Fluorescent sc H2-L^d-tetramer staining of 42F3 T cells. The assay is classed as cell-based.
Assay [5] deals with 42F3 T cells. The assay is classed as cell-based. Conditions: recombinant H2-L^d-Ig dimers, CD8+ 42F3 T cells, IL-2 release. The essentials: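 CD8+ 42F3 hybridoma transfectants were stimulated with recombinant H2-Ld-Ig dimers loaded with peptide instead of APC-presented peptide. IL-2 release was read by ELISA. Anti-CD3 (2C11) and/or native peptide controlled IL-2 sensitivity. No-peptide and irrelevant H2-Ld MCMV epitope controls covered peptide-independent IL-2.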

Assay [6] relates to 42F3 TCR on CD8αβ− 42F3 T cells. The assay is classed as binding. The essentials: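 42F3 hybridoma transfectants supplied the TCR. RBCs were biotinylated with biotin-X-NHS and then bound to streptavidin. Borosilicate beads were cleaned, silanized and reacted with streptavidin-maleimide. Both carried […] biotin-tagged single-chain H2-Ld-peptide complexes, the same ones used for SPR. Flow cytometry measured site densities of TCR on cells and pMHC on RBC or beads. Micropipette adhesion frequency and thermal fluctuation assays were run.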

The test system of assay [7] is 42F3 TCR. Briefly: SPR. The format is binding, mouse. The settings on record: sc H2-L^d constructs.

With SPLDSLWWI [p3A1], in the assay on 42F3 T cells [1], the IL-2 response entry is on record as “failed to induce a strong IL-2 response”. Also, the “42F3-tetramer staining of peptide-loaded APCs” value in the assay with 42F3 TCR [2] was “stain”. Also, the “effect on agonist (p4B3) induced activation” value in the assay with 42F3 T cells [3] is “not influenced”. Moreover, the “H2-L^d-peptide-tetramer staining of 42F3 T cells” value in the assay with 42F3 T cells [4] is “did not stain”. In addition, the “stimulation of 42F3 T cells by peptide-loaded H2-L^d-Ig dimers” value with 42F3 T cells [5] is given as “failed to stimulate”. In addition, in assay [6], the 2D-Ackon result is on record as “weak”. In addition, in assay [6] (H2-L^d-peptide), the “2D-koff, rank among the peptides” value is given as “slowest 2D-koff”. The “SPR derived 3D affinity (KA), rank among the peptides” value in the assay with 42F3 TCR [7] is “highest affinity”.
